# GSTO1 counter – GSTO1 inhibition, counter-screen for RBBP9 inhibitors. inhibition, % at 5.96 µM. AID 1974. 300,000 tested, 1.1% active. P78417. recombinant GSTO1, activity-based probe fluorescence polarization;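 active = inhibition above the campaign mean inhibition plus 3 SD, cut at about 35% in these data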;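 also: 0% = GSTO1-1 with DMSO and 100% = wells lacking GSTO1-1 enzyme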
# Target sequence (P78417 whole entry, looked up): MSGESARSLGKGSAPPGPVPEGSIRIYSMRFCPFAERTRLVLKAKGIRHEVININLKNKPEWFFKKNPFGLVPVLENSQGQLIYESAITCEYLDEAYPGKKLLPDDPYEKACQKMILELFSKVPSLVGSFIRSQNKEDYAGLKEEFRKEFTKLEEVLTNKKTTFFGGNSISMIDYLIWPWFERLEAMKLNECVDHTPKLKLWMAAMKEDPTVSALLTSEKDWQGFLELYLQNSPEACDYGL
# UBC9 SUMO inh – SUMOylation inhibition; AID 2006; HTRF SUMOylation assay, SAE1/SAE2 + UBC9, in vitro; 290,000 tested, 0.36% active; P63279; inhibition, % at 35 µM; in the data active = inhibition above about 50%, passing the limit was not always enough; inconclusive = no clear call, values can overlap the other calls
# Target sequence (P63279 whole entry, looked up): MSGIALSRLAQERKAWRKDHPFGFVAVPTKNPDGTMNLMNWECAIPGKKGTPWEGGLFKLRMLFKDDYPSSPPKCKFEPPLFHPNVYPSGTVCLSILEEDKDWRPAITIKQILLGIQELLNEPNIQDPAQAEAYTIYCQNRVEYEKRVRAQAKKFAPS
# JMJD2C inh – blocks human GASC-1 demethylase activity; Q9H3R0; GST-JMJD2C(1-420) H3K9me3 demethylation, DELFIA europium; inhibition, % at 2.35 µM; 330,000 tested, 0.069% active; AID 2099;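 active = more than half of a compound's replicate wells show inhibition beyond 50%, single wells judged on their own value; inconclusive = some, but no more than half, of replicates pass 50% inhibition; inactive = no replicate passes 50% inhibition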;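 also: signal counts dimethyl H3K9 product captured on neutravidin plate; 0% = median of DMSO wells and 100% = 0.3 times that DMSO median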
# Apaf1 inhib – blocks human Apaf-1 apoptosome activity; 330,000 tested, 0.71% active; O14727; AID 489030; inhibition, % at 20 µM; reconstituted apoptosome caspase-3 activity, DEVD-Rh110 fluorescence; active = inhibition of at least 40% at 20 µM;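 also: plate controls were DMSO wells for no effect and DEVD-CHO caspase inhibitor wells for full effect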
#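 System – cell-free apoptosome with Apaf-1, procaspase-3 and caspase-9 · Buffer or medium – pH 7.5 Hepes buffer with CHAPS, BSA, DTT · Also added – cytochrome c with DEVD-Rh110 · Times – 30 min compound preincubation, 50 min activation, room temperature · Technique – Rh110 fluorescence intensity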
# PAD4 FP inh – PAD4 (human) enzyme inhibition; 330,000 tested, 0.41% active; Q9UM07; recombinant PAD4, RCA probe fluorescence polarization; inhibition, % at 6.36 µM;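 active = percent inhibition above a cutoff equal to the mean of all tested compounds plus 3 SD, cut at about 15% in these data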;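 also: 0% = PAD4 with RCA probe and DMSO and 100% = probe without PAD4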
# TDP2 absorb – TDP2 (human) inhibition, absorbance primary screen. O95551. recombinant TDP2, T5PNP hydrolysis, p-nitrophenol absorbance 415 nm. inhibition, % at 12.8 µM. 370,000 tested, 0.34% active. AID 720702;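 active = inhibition above the mean of all tested compounds plus 3 SD, set per campaign, cut at about 25% in these data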;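 also: 0% = DMSO with enzyme and 100% = buffer with substrate but no TDP2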
#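 Assay system: Recombinant human TDP2 | Quantity: 120 nM TDP2 per well | Incubation: 2 h at 37 °C | Signal: Epi absorbance | Evaluation: Percent inhibition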
# Active calls of the source: *; i = inactive; ? = inconclusive; . = not tested or not shown. Sampled rows, rich in hits. Any-hit rate of the full collection: about 1.6%.
SMILES,GSTO1 counter,UBC9 SUMO inh,JMJD2C inh,Apaf1 inhib,PAD4 FP inh,TDP2 absorb
CNC(=O)c1c(NC(=O)c2ccc(S(=O)(=O)N(C)c3ccccc3)cc2)sc2c1CCN(C(C)C)C2,-3,-2,-12,28,-5,-5
O=C(Cc1cccs1)N/N=C\c1ccc([N+](=O)[O-])s1,13,41,10,5,-7,-11
COc1ccccc1N=Cc1c(C)c(C#N)c2[nH]c3ccccc3n2c1=O,-18,22,58*,-12,-8,11
COc1ccc(CCNC(=O)CCNC(=O)c2ccc(Cl)cc2)cc1OC,1,-8,5,-3,-5,4
COc1ccc(CCn2c(Br)nc3c2c(=O)[nH]c(=O)n3C)cc1,8,-10,-9,-3,-13,5
COc1ccc(/C(C)=N/OC/C(O)=C(\C#N)c2nc3ccccc3[nH]2)c(OC)c1,37*,3,4,2,3,-4
Cc1nn(-c2ccccc2)c2c1C1(C(=O)N3c4c(cccc41)C(C)CC3(C)C)C(C#N)=C(N)O2 (stereo not drawn),11,-26,-3,8,0,-14
CCOc1ccc(CCNC(=O)c2cc3ccsc3n2C)cc1OC,.,.,.,.,.,-12
CCn1c2ccccc2c2cc(NC(=O)c3cc4c(C)nn(-c5ccccc5)c4s3)ccc21,.,.,.,.,.,-3
O=C(O)c1cc(N/N=C/C(Cl)=C/c2ccccc2)ccc1Cl,40*,12,81,-21,1,11
O=C(CSc1nnc(-c2cnccn2)n1-c1ccccc1)c1ccccc1Br,.,.,.,.,.,-8
c1ccc(C2=Nc3ccccc3SC2c2nc3ccccc3[nH]2)cc1 (stereo not drawn),13,6,i,-15,28*,.
CCOC(=O)N1CCN(C(=O)c2cccn3c(=O)c4cc(Cl)ccc4nc23)CC1,7,58*,10,5,-1,-24
Cc1c(CC(=O)N2CCN(C(=O)C3COc4ccccc4O3)CC2)c(=O)oc2c(C)c(O)ccc12 (stereo not drawn),-2,50*,-1,11,-9,-11
Cc1c(C)c2cc(Cl)c(O)c(CN3CCN(C)CC3)c2oc1=O,3,52*,47,-4,4,-1
Cc1ccc(OCc2nn3c(C4CCCCC4)nnc3s2)cc1,.,.,.,.,.,3
CCCC/C=C1/[C@H](CC)N(C)C2=N[C@@H](c3ccccc3)CC(=O)N21,.,.,.,.,.,6
O=C(N/N=C/c1ccc(-c2ccc(Cl)c(C(=O)O)c2)o1)c1cc2c(ccc3ccccc32)o1,-97,51*,0,-10,-11,8
CCN1CCCCC(NC(=O)c2ccccc2)C1=O (stereo not drawn),.,.,.,.,.,-4
CN(C)S(=O)(=O)c1cccc(-n2sc3ccccc3c2=O)c1,-7,4,.,-2,27*,-8
Cn1c(SCC(=O)c2cc(Cl)c(Cl)s2)nnc1-c1ccco1,44*,23,-2,20,-4,5
O=C(Cn1c2ccccc2c(=O)c2cc([N+](=O)[O-])ccc21)Nc1ccccc1Cl,-3,51*,12,0,-1,11
O=C(Nc1ccccc1Cc1ccccc1)c1ccccc1NS(=O)(=O)c1ccc(Cl)s1,-93,58*,-13,7,-6,-6
COc1ccc2nc(/C(C#N)=C\c3ccc(C(=O)O)cc3)[nH]c2c1,-3,52*,1,2,-8,-2
O=[N+]([O-])c1ccc(Sc2nc3ccccc3o2)c([N+](=O)[O-])c1,12,2,6,9,49*,-1
SMILES,GSTO1 counter,UBC9 SUMO inh,JMJD2C inh,Apaf1 inhib,PAD4 FP inh,TDP2 absorb
CC(=O)Nc1ccc(S(=O)(=O)NCc2nc(-c3ccccc3)no2)cc1,13,6,2,3,2,-1
COc1ccc2c(n1)Sc1nc3ccccc3nc1N2,-3,75*,4,.,-2,10
Clc1ccc(CN2CCSCC2)c(Cl)c1,5,1,-5,-8,5,10
C=CCn1c(=S)[nH]c2scc(-c3ccc(C)o3)c2c1=O,-5,10,8,2,-8,5
COc1ccc(NC(=O)c2cc(CC(C)C)nc3ccccc23)cc1,0,0,2,-3,-5,-16
CCOC(=O)[C@]12CCCC=C1N(Cc1ccc(OC)cc1)C(=O)[C@@H]2CC(=O)N1CCCC1,.,.,.,.,.,-3
COC(=O)[C@]12C[C@H](CC(=O)N3CCN(C(=O)c4ccco4)CC3)C(=O)N(Cc3cccc4ccccc34)C1=C[C@H](COCc1ccccc1)O[C@@H]2C,.,.,.,.,.,-1
Cc1cc(SCC(=O)OC/C(O)=C(\C#N)c2nc3ccccc3[nH]2)c(C)cc1Br,-7,55*,7,-11,-1,3
CN(c1ccccc1)S(=O)(=O)c1cccc(C(=O)NCCc2ccc(O)c(O)c2)c1,39*,10,-17,7,-1,5
CC1(C)CC(O)CC(C)(C)N1CC(O)COCCOc1ccc(Br)cc1 (stereo not drawn),35*,21,1,2,2,-5
COc1ccc(NC(=O)CCl)cn1,56*,83*,4,67*,4,.
CCCCC1=CC2=CC(=O)C(C)(OC(=O)c3cccs3)C(=O)C2=CO1 (stereo not drawn),21,.,0,24,-2,10
Cc1cc(C)cc(N=Cc2ccc([N+](=O)[O-])s2)c1,36*,29,6,18,-6,14
C#CCOCCOCCOCCNc1nc(N2CCN(C(=O)CCCCCCCCCCNC(=O)[C@@H](CCSC)n3cc(CCO)nn3)CC2)nc(N2CCN(C(=O)CCCCCCCCCCNC(=O)[C@H](CCSC)n3cc(CCO)nn3)CC2)n1,-20,.,-7,28,-2,-7
O=S(=O)(c1cnc(Cl)c(Br)c1)N1CCc2ccccc21,45*,17,-9,0,1,6
C=CCn1c(SCC(=O)Nc2ccc(CCCC)cc2)nnc1-c1ccc(Cl)cc1,.,.,.,.,.,5
COc1ccc(-c2c(-c3cc(OC)cc(OC)c3)sc3ccc(OC)cc23)cc1,.,.,-7,3,5,0
O=C1CCC(=O)c2ccc3c4c(ccc1c24)CC3,.,.,.,.,.,13
CCCc1nc(SCC(=O)Nc2nnc(SCC)s2)c2c(=O)n(C)c(=O)n(C)c2n1,8,-3,-13,6,2,1
CN(CCC#N)C(=O)COC(=O)C1c2ccccc2Oc2ccccc21,3,12,1,3,-1,-11
CCCCCN(C(=O)CCC(=O)OCC(=O)c1cccc(OC)c1)c1c(N)n(CCCC)c(=O)[nH]c1=O,1,-1,59*,16,-1,-1
O=S(=O)(O)c1cccc2cccc(Nc3ccccc3)c12,38*,.,-4,13,2,13
O=C(NC1CCCCN(Cc2ccc(OC(F)(F)F)cc2)C1=O)c1cccc(C(F)(F)F)c1 (stereo not drawn),.,.,.,.,.,0
COc1ccc(NC(=O)NC2CCN(S(=O)(=O)c3ccc(F)cc3)CC2)cc1OC,.,.,.,.,.,-6
Cc1ccc2c(c1)C(CS(=O)(=O)NC1CCCC1)NC2 (stereo not drawn),.,.,.,.,.,2

# Source: PubChem BioAssay
